# Data taken from ChEMBL document CHEMBL2375233, “Cytotoxic phorbol esters of Croton tiglium” (J Nat Prod, 2013).
# Tested on: SNU-387
# Assay: Cytotoxicity against human SNU387 cells after 48 hrs by MTT assay
# Type: functional, cell-based
# Conditions: SNU-387, 48 h
# Summary of the method: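 SNU387 hepatoma cells (Shanghai Cell Bank) grown in RPMI1640 with 10% FBS, seeded in 96-well plates and exposed to test compounds at various concentrations for 48 h. Viability read by MTT, absorbance at 570 nm. IC50 calculated from concentration-response; samples assayed in triplicate, paclitaxel as positive control.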
structure (smiles),measurement,value
CCCCC/C=C\C/C=C\CCCCCCCC(=O)OCC1=C[C@H]2[C@@H]3C(C)(C)[C@]3(OC(C)=O)[C@H](O)[C@@H](C)[C@]2(O)[C@@H]2C=C(C)C(=O)[C@@H]2C1,IC50,8.1 µM
CCCCCCCCCC(=O)O[C@@]12[C@H](OC(C)=O)[C@@H](C)[C@@]3(O)[C@@H](C=C(CO)C[C@]4(O)C(=O)C(C)=C[C@@H]34)[C@@H]1C2(C)C,IC50,> 10 µM
C/C=C(\C)C(=O)O[C@@H]1[C@@H](C)[C@]2(O)[C@@H]3C=C(C)C(=O)[C@@H]3CC(CO)=C[C@H]2[C@@H]2C(C)(C)[C@]12OC(=O)CCCCCCCCC,IC50,> 10 µM
C/C=C(\C)C(=O)O[C@@H]1[C@@H](C)[C@@]2(O)[C@@H](C=C(CO)C[C@]3(O)C(=O)C(C)=C[C@@H]23)[C@@H]2C(C)(C)[C@]12OC(=O)C(C)C,IC50,> 10 µM
CCCCCCCCCCCCCCCC(=O)O[C@@H]1[C@@H](C)[C@@]2(O)[C@@H](C=C(CO)C[C@]3(O)C(=O)C(C)=C[C@@H]23)[C@@H]2C(C)(C)[C@]12OC(C)=O,IC50,> 10 µM
CC(=O)O[C@H]1C(=O)[C@@]2(C)[C@H]([C@H](OC(=O)c3ccccc3)[C@]3(O)C[C@H](OC(=O)[C@H](O)[C@@H](NC(=O)c4ccccc4)c4ccccc4)C(C)=C1C3(C)C)[C@]1(OC(C)=O)CO[C@@H]1C[C@@H]2O [PACLITAXEL],IC50,0.27 µM
C/C=C(\C)C(=O)O[C@@H]1[C@@H](C)[C@]2(O)[C@@H]3C=C(C)C(=O)[C@@H]3CC(CO)=C[C@H]2[C@@H]2C(C)(C)[C@]12OC(=O)Cc1ccccc1,IC50,> 10 µM
CCCCCCCC/C=C\CCCCCCCC(=O)OCC1=C[C@H]2[C@@H]3C(C)(C)[C@]3(OC(C)=O)[C@H](O)[C@@H](C)[C@]2(O)[C@@H]2C=C(C)C(=O)[C@@H]2C1,IC50,6.6 µM
CCCCCCCCCCCC(=O)O[C@@]12[C@H](OC(C)=O)[C@@H](C)[C@@]3(O)[C@@H](C=C(CO)C[C@]4(O)C(=O)C(C)=C[C@@H]34)[C@@H]1C2(C)C,IC50,> 10 µM
C/C=C(\C)C(=O)O[C@@H]1[C@@H](C)[C@@]2(O)[C@@H](C=C(CO)C[C@]3(O)C(=O)C(C)=C[C@@H]23)[C@@H]2C(C)(C)[C@]12OC(=O)CC,IC50,> 10.2 µM
C/C=C(\C)C(=O)O[C@@H]1[C@@H](C)[C@]2(O)[C@@H]3C=C(C)C(=O)[C@@H]3CC(CO)=C[C@H]2[C@@H]2C(C)(C)[C@]12OC(=O)C(C)CC (stereo not given in full),IC50,> 10 µM
CCC(C)C(=O)O[C@@H]1[C@@H](C)[C@@]2(O)[C@@H](C=C(CO)C[C@]3(O)C(=O)C(C)=C[C@@H]23)[C@@H]2C(C)(C)[C@]12OC(=O)C(C)C (stereo not given in full),IC50,> 10 µM
CCCCCCCCCCCCCC(=O)O[C@@H]1[C@@H](C)[C@@]2(O)[C@@H](C=C(CO)C[C@]3(O)C(=O)C(C)=C[C@@H]23)[C@@H]2C(C)(C)[C@]12OC(C)=O [PHORBOL MYRISTATE ACETATE],IC50,> 10 µM
C/C=C(\C)C(=O)O[C@@H]1[C@@H](C)[C@]2(O)[C@@H]3C=C(C)C(=O)[C@@H]3CC(CO)=C[C@H]2[C@@H]2C(C)(C)[C@]12OC(C)=O,IC50,> 10 µM
CCCCC/C=C\C/C=C\CCCCCCCC(=O)OCC1=C[C@H]2[C@@H]3C(C)(C)[C@]3(OC(C)=O)[C@H](O)[C@@H](C)[C@]2(O)[C@@H]2C=C(C)C(=O)[C@@]2(O)C1,IC50,3.4 µM
CCCCCCCC/C=C\CCCCCCCC(=O)OCC1=C[C@H]2[C@@H]3C(C)(C)[C@]3(OC(C)=O)[C@H](O)[C@@H](C)[C@]2(O)[C@@H]2C=C(C)C(=O)[C@@]2(O)C1,IC50,1.2 µM
C/C=C(\C)C(=O)O[C@@H]1[C@@H](C)[C@@]2(O)[C@@H](C=C(CO)C[C@]3(O)C(=O)C(C)=C[C@@H]23)[C@@H]2C(C)(C)[C@]12OC(=O)C(C)CC (stereo not given in full),IC50,8.7 µM
C/C=C(\C)C(=O)O[C@@H]1[C@@H](C)[C@]2(O)[C@@H]3C=C(C)C(=O)[C@@H]3CC(CO)=C[C@H]2[C@@H]2C(C)(C)[C@]12OC(=O)C(C)C,IC50,> 10 µM
C/C=C(\C)C(=O)O[C@@]12[C@H](OC(=O)C(C)CC)[C@@H](C)[C@@]3(O)[C@@H](C=C(CO)C[C@]4(O)C(=O)C(C)=C[C@@H]34)[C@@H]1C2(C)C (stereo not given in full),IC50,> 10 µM
CCCCCCCCCCCC(=O)O[C@@]12[C@H](OC(=O)C(C)CC)[C@@H](C)[C@@]3(O)[C@@H](C=C(CO)C[C@]4(O)C(=O)C(C)=C[C@@H]34)[C@@H]1C2(C)C (stereo not given in full),IC50,> 10 µM
